This is an account of results in publication PMC2834294 (Chemistry & biology, 2010).

Common to all, as to assay type: cell-based
In series [1] the target is T1, TRPML3 (Homo sapiens, UniProt Q8TDD5).
T1 sequence (Q8TDD5 1-553): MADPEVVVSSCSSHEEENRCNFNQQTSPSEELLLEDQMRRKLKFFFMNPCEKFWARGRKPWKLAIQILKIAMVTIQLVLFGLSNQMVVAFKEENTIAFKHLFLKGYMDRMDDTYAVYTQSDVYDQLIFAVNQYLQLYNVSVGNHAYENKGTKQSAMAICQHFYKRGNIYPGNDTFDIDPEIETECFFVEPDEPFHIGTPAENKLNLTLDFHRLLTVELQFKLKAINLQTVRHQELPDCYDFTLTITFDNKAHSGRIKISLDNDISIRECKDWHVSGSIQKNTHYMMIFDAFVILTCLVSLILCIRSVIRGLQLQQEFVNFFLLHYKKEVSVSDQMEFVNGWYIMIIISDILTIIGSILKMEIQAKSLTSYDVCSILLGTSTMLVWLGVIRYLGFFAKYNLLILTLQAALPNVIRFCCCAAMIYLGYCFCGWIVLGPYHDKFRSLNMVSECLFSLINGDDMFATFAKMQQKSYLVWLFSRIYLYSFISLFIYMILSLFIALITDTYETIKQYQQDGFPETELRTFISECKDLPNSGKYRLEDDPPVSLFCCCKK
The series is described as follows: Whole-cell patch-clamp, HEK293 cells transiently transfected with TRPML3. The method, boiled down:
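Whole-cell patch clamp was done on HEK293 cells 24 h after transient transfection with human TRPML3 or YFP; constitutively active TRPML3(A419P) cells served as positive control. Bath solution (mM): 138 NaCl, 5.4 KCl, 2 MgCl2, 2 CaCl2, 10 HEPES, 10 d-glucose; pH 7.4. Pipette solution (mM): 140 CsCl, 10 HEPES, 3 ATP-Na, 1 BAPTA, 2 MgCl2; pH 7.2. Compounds at 10 µM were perfused. Capacitance-normalized current at −80 mV is reported as mean ± SEM, n≥3.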

The next series has as its target TRPML1(NC) (Homo sapiens, UniProt Q9GZU1). Briefly: Fura-2 calcium imaging, HEK293 cells expressing TRPML1. Particulars: 10 µM, plasma membrane-localized TRPML1 variant. The method in brief:
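HEK293 cells were transiently transfected (Genejammer) with the human channel construct or YFP control and measured 24 h later. Cells on glass coverslips were loaded with 4 µM fura-2-AM in bath solution (mM: 138 NaCl, 6 KCl, 2 MgCl2, 2 CaCl2, 10 HEPES, 5.5 D-glucose; pH 7.4). Compounds were applied at 10 µM and the F340/F380 ratio recorded. Values are mean ± SEM, n≥3.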

In series [2] the test system is TRPML3. The method, boiled down:
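Whole-cell recordings used HEK293 cells expressing TRPML3 with 100% series-resistance compensation. Pipette solution (mM): 140 CsCl, 10 HEPES, 3 ATP-Na, 1 BAPTA, 2 MgCl2; pH 7.2. Compound at 10 µM was perfused in endolymph-like solution (mM: 2 NaCl, 150 KCl, 0.25 CaCl2, 10 HEPES, 10 glucose; pH 7.4) or in standard bath. Inward current at −80 mV was normalized to capacitance.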

In series [3] the target is T1, TRPML3. The series is described as follows: Whole-cell patch-clamp with intracellular application. Background: In patch-clamp work, channel activity is measured electrically.

SMILES strings stand for the structures.

Chain of TRPML1(NC) (Q9GZU1 17-572 limits assumed): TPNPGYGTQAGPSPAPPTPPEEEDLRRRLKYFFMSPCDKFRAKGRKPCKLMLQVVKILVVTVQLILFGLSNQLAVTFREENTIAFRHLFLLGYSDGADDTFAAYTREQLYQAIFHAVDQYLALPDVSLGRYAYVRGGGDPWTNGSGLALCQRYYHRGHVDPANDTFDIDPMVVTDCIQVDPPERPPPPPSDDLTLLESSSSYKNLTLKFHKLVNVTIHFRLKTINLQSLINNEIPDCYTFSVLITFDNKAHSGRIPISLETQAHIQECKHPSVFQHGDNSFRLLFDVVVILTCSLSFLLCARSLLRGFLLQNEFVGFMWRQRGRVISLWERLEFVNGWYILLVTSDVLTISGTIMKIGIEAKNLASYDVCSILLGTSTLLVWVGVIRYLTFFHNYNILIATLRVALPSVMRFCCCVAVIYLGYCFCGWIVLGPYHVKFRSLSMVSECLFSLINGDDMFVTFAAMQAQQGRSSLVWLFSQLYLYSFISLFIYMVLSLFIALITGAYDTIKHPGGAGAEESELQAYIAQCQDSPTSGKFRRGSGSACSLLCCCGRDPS

Regarding `Cc1cc(C)c(C2=NOC3C4CCC(C4)C23)c(C)c1` (stereo not shown) [SN-2, 5-mesityl-3-oxa-4-azatricyclo[5.2.1.0∼2,6∼]dec-4-ene], the “nA/pF (-80 mV) (TRPML3)” value on TRPML3 [1] (current density at −80 mV, 10 µM in standard bath solution, mean ±SEM (n≥3)) is recorded as −0.30 ±0.07 nA/pF. Further, the “average current density relative to constitutively active TRPML3 A419P” value on TRPML3 [1] (whole-cell, −80 mV) is recorded as “comparable to average current densities obtained from cells expressing the constitutively active varitint-waddler mutant isoform A419P”. For the same compound, on TRPML1(NC), the “activation of mutant TRPML1(NC) isoform” value was “did not show any activity”. The “increase in current densities, compound + ELS vs ELS alone or compound in SBS” value in the series on TRPML3 [2] (10 µM compound, ELS 2 mM Na+, 150 mM K+) is listed as at most 10 fold. Also, the “average current densities, compound + ELS” value in the series with TRPML3 [2] (10 µM, at −80 mV) is recorded as “up to 3 nA/pF”. Besides, the “cell membrane permeability” value on TRPML3 [3] (inferred from intracellular infusion experiment) is “not cell permeant”. For the same compound, the “response to intracellular application (infusion)” value on TRPML3 [3] (whole-cell, −80 mV) was “did not elicit a response when infused into the cells”.
